In article PMC11102597 (Molecular cell, 2023):
Substitutions are numbered along the chain they refer to. Where two headings read alike, the source gives them in different places.

How the values were obtained:
[1] = molecular target: T1, Acb2 protein (PaMx33-Acb2) (Pseudomonas phage PaMx33, UniProt A0A1C8HPQ3); test: Native gel; format: binding, P. aeruginosa phage PaMx33; settings: WT PaMx33-Acb2 14.3 μM
PaMx33-Acb2 [2] = molecular target: T2, PaMx33-Acb2 (Pseudomonas phage PaMx33, UniProt A0A1C8HPQ3); test: biochemical; format: binding; settings: for binding to Acb2 (ITC): WT PaMx33-Acb2
T2 sequence (A0A1C8HPQ3 whole entry): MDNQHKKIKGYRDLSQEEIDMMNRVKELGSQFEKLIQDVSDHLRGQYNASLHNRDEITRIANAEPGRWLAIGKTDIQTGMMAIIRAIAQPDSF

[3] = molecular target: T1, Acb2 protein (PaMx33-Acb2); settings: Figure S1A–B; cited from earlier work
Y11A Acb2 mutant [4] = molecular target: T3, Y11A Acb2 mutant (Pseudomonas phage PaMx33, UniProt A0A1C8HPQ3, Y11A); settings: method not stated here; cited from earlier work
T3 sequence (A0A1C8HPQ3 whole entry Y11A): as the sequence (A0A1C8HPQ3 whole entry) above, with Y11A counted along it

CHI14-Acb2 [5] = molecular target: T4, CHI14-Acb2 (Serratia phage CHI14, UniProt A0A1Z1LXK7); test: Native gel shift assay with CHI14-Acb2; format: binding
T4 sequence (A0A1Z1LXK7 1-96): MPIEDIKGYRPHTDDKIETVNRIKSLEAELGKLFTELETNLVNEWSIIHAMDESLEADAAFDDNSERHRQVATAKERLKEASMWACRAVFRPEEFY
How it was run: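 Recombinant Acb2, expressed in E. coli BL21 (DE3) with 12 h induction at 18°C, was purified as a His6-SUMO fusion on Ni-NTA, cut with Ulp1, then gel-filtered in 10 mM Tris-HCl pH 8.0, 500 mM NaCl, 5 mM DTT. Protein (14.3 μM) was preincubated 10 min at 18°C with cyclic dinucleotides (1.8, 3.6, 7.2 μM). Samples were run on 5% native polyacrylamide gels and stained with Coomassie blue.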

JBD67-Acb2 = JBD67-Acb2 (Pseudomonas phage JBD67, UniProt P0DX89); test: ITC binding to JBD67-Acb2; parameters: species or system P. aeruginosa phage JBD67
Sequence of JBD67-Acb2 (P0DX89 whole entry): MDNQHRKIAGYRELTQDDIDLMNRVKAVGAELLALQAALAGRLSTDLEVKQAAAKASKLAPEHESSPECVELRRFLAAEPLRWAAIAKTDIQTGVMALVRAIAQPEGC

CHI14-Acb2 [6] = molecular target: T4, CHI14-Acb2; test: ITC binding to CHI14-Acb2
T4-Acb2 = T4-Acb2 (Enterobacteria phage T4, UniProt P13314); test: ITC binding to T4-Acb2; parameters: species or system Escherichia phage T4
Sequence of T4-Acb2 (P13314 whole entry): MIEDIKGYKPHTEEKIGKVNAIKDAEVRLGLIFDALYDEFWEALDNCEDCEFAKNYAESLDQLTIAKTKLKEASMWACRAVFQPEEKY

K26A Acb2 mutant [7] = molecular target: T5, K26A Acb2 mutant (Pseudomonas phage PaMx33, UniProt A0A1C8HPQ3, K26A); settings: method not stated here; cited from earlier work
T5 sequence (A0A1C8HPQ3 whole entry K26A): as the sequence (A0A1C8HPQ3 whole entry) above, with K26A counted along it

PaMx33-Acb2 [8] = molecular target: T2, PaMx33-Acb2; settings: WT Acb2; cited from earlier work
PaMx33-Acb2 [9] = molecular target: T2, PaMx33-Acb2; test: HPLC analysis of cA3 binding and release by Acb2; parameters: species or system P. aeruginosa phage PaMx33
Acb2 T74A mutant = molecular target: T6, Acb2 T74A mutant (Pseudomonas phage PaMx33, UniProt A0A1C8HPQ3, T74A); test: ITC binding to PaMx33-Acb2 T74A mutant; parameters: species or system P. aeruginosa phage PaMx33
T6 sequence (A0A1C8HPQ3 1-93 T74A): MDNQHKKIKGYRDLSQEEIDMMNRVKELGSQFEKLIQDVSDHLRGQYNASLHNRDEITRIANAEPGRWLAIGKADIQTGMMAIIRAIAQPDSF

D61R mutant of T4-Acb2 = molecular target: T7, D61R mutant of T4-Acb2 (Enterobacteria phage T4, UniProt P13314, D61R); test: ITC binding to T4-Acb2 D61R mutant; parameters: species or system Escherichia phage T4
T7 sequence (P13314 1-88 D61R): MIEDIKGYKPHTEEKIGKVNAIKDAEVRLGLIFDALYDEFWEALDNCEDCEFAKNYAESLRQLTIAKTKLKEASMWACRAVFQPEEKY

Y11A Acb2 mutant [10] = molecular target: T3, Y11A Acb2 mutant; test: Native gel shift assay with Acb2 Y11A mutant; format: binding, P. aeruginosa phage PaMx33
NucC [11] = molecular target: NucC (Pseudomonas aeruginosa, UniProt P0DTF8); test: In vitro NucC activity assay; format: biochemical, P. aeruginosa strain ATCC 27853 (Pa278); settings: cA3 5 nM
Acb2 R67A mutant = molecular target: T8, Acb2 R67A mutant (Pseudomonas phage PaMx33, UniProt A0A1C8HPQ3, R67A); test: ITC binding to PaMx33-Acb2 R67A mutant; parameters: species or system P. aeruginosa phage PaMx33; settings: in vitro
T8 sequence (A0A1C8HPQ3 1-93 R67A): T6 sequence (A0A1C8HPQ3 1-93 T74A) with R67A, A74T

K26A Acb2 mutant [12] = molecular target: T5, K26A Acb2 mutant; test: Native gel shift assay with Acb2 K26A mutant; format: binding, P. aeruginosa phage PaMx33
crystal structure = molecular target: the molecule itself; test: crystal structure
NucC [13] = molecular target: T9, NucC (Pseudomonas aeruginosa, UniProt P0DTF8); test: In vitro NucC activity assay; format: biochemical, P. aeruginosa strain ATCC 27853 (Pa278); settings: NucC 10 nM, cA3 5 nM, Acb2 50 nM
T9 sequence (P0DTF8 whole entry, looked up): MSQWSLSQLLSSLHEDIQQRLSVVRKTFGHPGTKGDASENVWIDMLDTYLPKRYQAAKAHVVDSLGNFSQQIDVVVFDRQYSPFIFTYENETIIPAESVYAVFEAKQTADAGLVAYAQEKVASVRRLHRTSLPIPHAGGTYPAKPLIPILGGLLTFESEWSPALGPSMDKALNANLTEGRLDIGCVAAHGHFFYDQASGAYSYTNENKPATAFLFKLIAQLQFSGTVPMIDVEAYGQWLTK

T1 sequence (A0A1C8HPQ3 whole entry): as the sequence (A0A1C8HPQ3 whole entry) above

## Nc1nc2c(ncn2[C@@H]2O[C@@H]3COP(=O)(O)O[C@@H]4[C@H](O)[C@@H](COP(=O)(O)O[C@H]3[C@H]2O)O[C@H]4n2cnc3c(N)ncnc32)c(=O)[nH]1 [3’,2’-cGAMP]
[1]
  shift of the Acb2 protein / binding (native gel): significant shift
PaMx33-Acb2 [2]
  Kd: ~298 nM

## Nc1ncnc2c1ncn2[C@@H]1O[C@@H]2COP(=O)(O)O[C@H]3[C@@H](O)[C@H](n4cnc5c(N)ncnc54)O[C@@H]3COP(=O)(O)O[C@H]2[C@H]1O [3’,3’-cAA, c-di-AMP]
[3]
  binding to Acb2 (previous work): binds

## Nc1nc2c(ncn2[C@@H]2O[C@@H]3COP(=O)(O)O[C@H]4[C@@H](O)[C@H](n5cnc6c(N)ncnc65)O[C@@H]4COP(=O)(O)O[C@H]3[C@H]2O)c(=O)[nH]1 [3’,3’-cGAMP]
Y11A Acb2 mutant [4]
  binding to Y11A Acb2 mutant: lose their binding
CHI14-Acb2 [5]
  shift of the CHI14-Acb2 protein (native gel): almost no shift
JBD67-Acb2
  Kd: ~99 nM
CHI14-Acb2 [6]
  Kd: ~62.4 nM
T4-Acb2
  Kd: ~84.4 nM
K26A Acb2 mutant [7]
  binding to K26A Acb2 mutant: lose their binding
[3]
  binding to Acb2 (previous work): binds
PaMx33-Acb2 [8]
  Kd: ~87 nM

## Nc1nc2c(ncn2[C@@H]2O[C@@H]3COP(=O)(O)O[C@H]4[C@@H](O)[C@H](n5ccc(=O)[nH]c5=O)O[C@@H]4COP(=O)(O)O[C@H]3[C@H]2O)c(=O)[nH]1 [3’,3’-cUG, 3’,3’-c-UMP-GMP]
[3]
  binding to Acb2 (previous work): binds

## O=c1ccn([C@@H]2O[C@@H]3COP(=O)(O)O[C@H]4[C@@H](O)[C@H](n5ccc(=O)[nH]c5=O)O[C@@H]4COP(=O)(O)O[C@H]3[C@H]2O)c(=O)[nH]1 [3’,3’-cUU, 3’,3’-c-di-UMP]
[3]
  binding to Acb2 (previous work): binds

## Nc1ncnc2c1ncn2[C@@H]1O[C@@H]2COP(=O)(O)O[C@H]3[C@@H](O)[C@H](n4cnc5c(N)ncnc54)O[C@@H]3COP(=O)(O)O[C@H]3[C@@H](O)[C@H](n4cnc5c(N)ncnc54)O[C@@H]3COP(=O)(O)O[C@H]2[C@H]1O [cA3, 3’3’3’-cyclic AMP-AMP-AMP]
PaMx33-Acb2 [9]; 40 μM Acb2, 4 μM cA3
  remaining cA3 after incubation with Acb2 (HPLC): depletes any detectable molecules
PaMx33-Acb2 [9]; proteinase K treatment
  cA3 after proteolysis of Acb2 (HPLC): released back into the buffer unmodified
Acb2 T74A mutant
  Kd: ~291 nM
JBD67-Acb2
  Kd: ~3.5 nM
[1]
  shift of the Acb2 protein / binding (native gel): significant shift
D61R mutant of T4-Acb2
  binding (ITC): unable to bind
Y11A Acb2 mutant [10]
  binding / shift (native gel): significant shift
PaMx33-Acb2 [2]
  Kd: ~1.5 nM
NucC [11]; NucC 10 nM
  DNA cleavage activity of NucC: activates
NucC [11]; Acb2 50 nM, proteinase K 1 μM
  NucC activity with cA3 released after proteolysis of WT Acb2: again activated
CHI14-Acb2 [6]; CHI14-Acb2
  binding (ITC): does not bind
T4-Acb2; T4-Acb2
  binding (ITC): does not bind
Acb2 R67A mutant
  binding (ITC): abolished
K26A Acb2 mutant [12]
  binding / shift (native gel): significant shift

## Nc1ncnc2c1ncn2[C@@H]1O[C@@H]2COP(=O)(O)O[C@H]3[C@@H](O)[C@H](n4cnc5c(N)ncnc54)O[C@@H]3COP(=O)(O)O[C@H]3[C@@H](O)[C@H](n4cnc5c(N)ncnc54)O[C@@H]3COP(=O)(O)O[C@H]3[C@@H](O)[C@H](n4cnc5c(N)ncnc54)O[C@@H]3COP(=O)(O)O[C@H]3[C@@H](O)[C@H](n4cnc5c(N)ncnc54)O[C@@H]3COP(=O)(O)O[C@H]3[C@@H](O)[C@H](n4cnc5c(N)ncnc54)O[C@@H]3COP(=O)(O)O[C@H]2[C@H]1O [cA6]
[1]
  shift of the Acb2 protein / binding (native gel): does not shift

## Nc1nc2c(ncn2[C@@H]2O[C@@H]3COP(=O)(O)O[C@H]4[C@@H](O)[C@H](n5cnc6c(N)ncnc65)O[C@@H]4COP(=O)(O)O[C@H]4[C@@H](O)[C@H](n5cnc6c(N)ncnc65)O[C@@H]4COP(=O)(O)O[C@H]3[C@H]2O)c(=O)[nH]1 [cAAG, 3’3’3’-cAAG]
[1]
  shift of the Acb2 protein / binding (native gel): significant shift
PaMx33-Acb2 [2]
  Kd: ~2.7 nM

## Nc1ccn([C@@H]2O[C@@H]3COP(=O)(O)O[C@H]3[C@H]2O)c(=O)n1 [cCMP]
[1]
  shift of the Acb2 protein / binding (native gel): does not bind
PaMx33-Acb2 [2]
  binding to Acb2 (ITC): does not bind

## O=c1ccn([C@@H]2O[C@@H]3COP(=O)(O)O[C@H]3[C@H]2O)c(=O)[nH]1 [cUMP]
[1]
  shift of the Acb2 protein / binding (native gel): does not bind
PaMx33-Acb2 [2]
  binding to Acb2 (ITC): does not bind

B1: Acb2 from P. aeruginosa phage PaMx33 (natural protein, Pseudomonas aeruginosa phage PaMx33, UniProt A0A1C8HPQ3 1-93, looked up)
chain: T6 sequence (A0A1C8HPQ3 1-93 T74A) with A74T
Crystal structure
  stoichiometry N: 6

B2: WT Acb2: anti-CBASS protein Acb2 from P. aeruginosa phage PaMx33, cyclic oligonucleotide sponge (protein)
chain: T6 sequence (A0A1C8HPQ3 1-93 T74A) with A74T
modifications: left off: His6-SUMO, end not stated, cleaved
NucC [13]
  effect on cA3-activated NucC activity: significantly decreased
